In PubChem BioAssay:
Active and inactive are the calls of the source.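 Rule for the calls, unless noted: active = mean duplicate potentiation above the buffer control mean plus 5 SD of buffer wells; inactive = the rest.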

Tests used:
[1] = nonspecific flux increase, KCNQ1-free cells – parental CHO cells, counter-screen for KCNQ1 potentiator project (AID 493006;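 active = duplicate-averaged activation above buffer control mean plus 5 SD of those controls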;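 for activation: fluorescence ratio of max minus min over baseline after K+ and Tl+ depolarization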); details: parental CHO-K1 cells, FluxOR thallium flux, at 10 µM; active compounds read high
Procedure, shortened: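 Assay system: parental CHO-K1 cells lacking KCNQ1, loaded with FluxOR thallium dye; timing: dye 90 min RT, compound 20 min RT; signal: kinetic thallium-flux fluorescence; repeats: duplicate wells per compound, percent values averaged; benchmarks: buffer and R-L3 controls; reagent: Potassium/thallium depolarization pulse; read-out: fluorescence change ratio scaled 0% buffer, 100% R-L3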

[2] = target: Potassium voltage-gated channel subfamily KQT member 1 (Homo sapiens) (UniProt P51787); assay: enhancement of KCNQ1 channel thallium flux – FluxOR thallium flux, CHO cells, duplicates, confirmation (AID 493007;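 active = potentiation averaged over duplicate wells exceeding buffer-only control mean by more than 3 SD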;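 for outcome: cells depolarized by a potassium plus thallium sulfate stimulus after compound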); details: KCNQ1 cell line, FluxOR thallium flux fluorescence, at 10 µM; active compounds read high, % of reference activator effect, buffer zero
Procedure, shortened: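 material = CHO cells stably expressing the KCNQ1 potassium channel | repeats = duplicate wells per compound | measure = percent activation between buffer and R-L3 responses | signal = FluxOR thallium-flux fluorescence, kinetic read | schedule = FluxOR dye loading 90 min, compound exposure 20 min, room temperature | control set = buffer and R-L3 controls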

[3] = target: Potassium voltage-gated channel subfamily KQT member 2 (Rattus norvegicus) (UniProt O88943); assay: KCNQ2 thallium flux enhancement – KCNQ2-CHO-K1 cells, selectivity assay for KCNQ1 potentiator project (AID 493009); details: FluxOR thallium flux fluorescence, at 10 µM; active compounds read high, scaled: buffer 0, activator control 100;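 note: assay conditions were tuned for KCNQ1 rather than KCNQ2 modulators; signal is max minus min fluorescence divided by baseline after thallium stimulus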
[4] = target: Potassium voltage-gated channel subfamily KQT member 1 (Homo sapiens) (UniProt P51787); assay: KCNQ1 activators by electrophysiology – IonWorks patch clamp, KCNQ1-CHO cells, orthogonal assay for KCNQ1 potentiator project, confirmation (AID 493184;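 active = current rise at least 3 SD above the untreated control mean in each of two repeat wells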;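 for current potentiation: percent change of the same well's current before compound addition so 0% = no change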); details: automated patch clamp current, at 10 µM; active compounds read high
Procedure, shortened: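 Assay system – CHO cells carrying KCNQ1 · Medium – pH 7.4 external bath · Probe or stimulus – depolarizing pulse to +40 mV from -90 mV · Compound dosing – one dose, 10 µM final · Measured by – automated perforated-patch electrophysiology · Measure – % potentiation of steady-state current relative to pre-compound · Repeats – two replicates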

Potassium voltage-gated channel subfamily KQT member 2 (Rattus norvegicus), sequence (O88943 whole entry, looked up): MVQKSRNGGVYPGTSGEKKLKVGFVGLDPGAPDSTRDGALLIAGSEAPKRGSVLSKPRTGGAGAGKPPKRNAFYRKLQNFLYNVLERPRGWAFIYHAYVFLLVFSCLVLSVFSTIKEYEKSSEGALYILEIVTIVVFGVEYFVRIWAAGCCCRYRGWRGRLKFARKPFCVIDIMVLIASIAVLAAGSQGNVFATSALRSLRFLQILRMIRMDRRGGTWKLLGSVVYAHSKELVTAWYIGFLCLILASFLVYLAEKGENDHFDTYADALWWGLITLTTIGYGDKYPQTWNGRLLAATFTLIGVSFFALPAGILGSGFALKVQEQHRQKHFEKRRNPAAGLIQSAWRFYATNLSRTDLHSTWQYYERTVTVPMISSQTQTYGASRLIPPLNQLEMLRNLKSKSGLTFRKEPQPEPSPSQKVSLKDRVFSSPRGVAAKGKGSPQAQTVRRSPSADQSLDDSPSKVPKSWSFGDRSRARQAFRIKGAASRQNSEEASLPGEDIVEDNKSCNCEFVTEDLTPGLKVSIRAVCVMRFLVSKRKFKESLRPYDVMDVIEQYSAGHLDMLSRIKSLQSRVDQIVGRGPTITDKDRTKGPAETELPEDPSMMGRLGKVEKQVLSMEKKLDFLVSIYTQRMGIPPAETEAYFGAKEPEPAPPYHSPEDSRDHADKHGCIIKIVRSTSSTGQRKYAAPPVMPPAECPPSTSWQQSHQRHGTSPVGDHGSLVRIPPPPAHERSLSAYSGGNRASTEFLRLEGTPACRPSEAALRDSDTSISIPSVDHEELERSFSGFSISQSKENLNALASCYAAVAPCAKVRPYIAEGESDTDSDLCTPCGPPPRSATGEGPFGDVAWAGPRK
Potassium voltage-gated channel subfamily KQT member 1 (Homo sapiens), sequence (P51787 whole entry, looked up): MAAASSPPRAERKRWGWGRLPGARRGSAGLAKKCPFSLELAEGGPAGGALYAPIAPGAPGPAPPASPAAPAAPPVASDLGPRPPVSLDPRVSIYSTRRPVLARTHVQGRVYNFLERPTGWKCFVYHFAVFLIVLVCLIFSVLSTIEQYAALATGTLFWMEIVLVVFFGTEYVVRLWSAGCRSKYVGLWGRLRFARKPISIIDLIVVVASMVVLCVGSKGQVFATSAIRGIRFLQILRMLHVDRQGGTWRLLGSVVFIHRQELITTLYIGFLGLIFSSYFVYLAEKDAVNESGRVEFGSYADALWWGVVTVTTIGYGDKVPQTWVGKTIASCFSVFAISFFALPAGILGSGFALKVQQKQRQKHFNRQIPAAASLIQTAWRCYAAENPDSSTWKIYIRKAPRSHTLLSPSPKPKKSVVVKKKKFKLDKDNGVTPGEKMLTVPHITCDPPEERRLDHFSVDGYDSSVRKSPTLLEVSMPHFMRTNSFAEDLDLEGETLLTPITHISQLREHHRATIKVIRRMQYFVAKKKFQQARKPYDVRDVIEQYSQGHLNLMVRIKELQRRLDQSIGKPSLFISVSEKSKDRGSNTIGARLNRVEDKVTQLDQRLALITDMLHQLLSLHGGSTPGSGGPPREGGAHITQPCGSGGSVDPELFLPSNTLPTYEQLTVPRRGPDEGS

| Compound | outcome [1] | outcome [2] | outcome [3] | outcome [4] | activation [1] | potentiation [2] | potentiation [3] | current potentiation [4] |
| --- | --- | --- | --- | --- | --- | --- | --- | --- |
| CCOc1ccc2c(c1)C(NC(C)=O)C(=O)N2CCN1CCOCC1 (centres undefined) | inactive | inactive | inactive | inactive | – | – | – | – |
| CCCn1c(SCN2C(=O)c3ccccc3C2=O)nc2cc(Cl)ccc2c1=O | – | – | – | inactive | 179% (active) | 39.5% (active) | 196% (active) | – |
| CC(=O)SCC(=O)N=c1sc2cc(F)ccc2n1C | inactive | inactive | inactive | inactive | – | – | – | – |
| Cc1ccc(CSc2nc3ccccc3c(=O)n2CCCC(=O)NCc2ccco2)cc1 | inactive | inactive | inactive | inactive | – | – | – | – |
| CCC1CCc2c(sc(NC(=O)C3CC=CCC3C(=O)O)c2C#N)C1 (centres undefined) | inactive | inactive | inactive | inactive | – | – | – | – |
| O=C(CSc1cccc[n+]1[O-])c1cc(Cl)ccc1Cl | inactive | inactive | inactive | inactive | – | – | – | – |
| Cc1ccnc(NS(=O)(=O)c2ccc(NC(=O)C34CC5CC(CC(C5)C3)C4)cc2)n1 | inactive | inactive | inactive | inactive | – | – | – | – |
| Cc1cccc(NC(=S)NC(=O)c2ccc(Br)o2)c1C | inactive | inactive | inactive | inactive | – | – | – | – |
| CC(O)Cc1cn([C@@H](CCCCN)C(=O)N2CCNCC2)nn1 (some centres undefined) | inactive | inactive | inactive | inactive | – | – | – | – |
| O=C(Cc1cccs1)N=Nc1c(O)[nH]c2ccc(Br)cc12 | inactive | inactive | inactive | inactive | – | – | – | – |
| COc1ccc(OC)c(NC(=O)C(=O)NNC(=O)COc2ccc(Br)cc2C)c1 | – | – | – | inactive | 520% (active) | 346% (active) | 614% (active) | – |
| O=C(NC(=S)N1CCCC(C(F)(F)F)C1)c1ccc(F)cc1 (centres undefined) | – | – | – | inactive | 296% (active) | 66.5% (active) | 260% (active) | – |
| Cc1ccccc1NC(=O)C(=O)NNC(=O)COc1ccc2ccccc2c1 | – | – | – | inactive | 232% (active) | 93.5% (active) | 300% (active) | – |
| Nc1c(C(=O)Nc2ccc(F)cc2)nnn1-c1cccc(C(F)(F)F)c1 | inactive | inactive | inactive | inactive | – | – | – | – |
| N#Cc1ccc(-c2nc3ccc(Br)cc3c(=O)n2O)cc1 | – | – | – | inactive | 300% (active) | 120% (active) | 354% (active) | – |
| O=[N+]([O-])c1ccc(/C([O-])=C(/C(=S)NCc2ccco2)[n+]2ccccc2)cc1 | inactive | inactive | inactive | inactive | – | – | – | – |
| C=CCNC(=S)Nc1sc2c(c1C(=O)OCC)CC(C)(CC)OC2 (centres undefined) | – | – | – | inactive | 318% (active) | 49.5% (active) | 254% (active) | – |
| Cc1ccc(C)c(NS(=O)(=O)c2cc(C(=O)NCc3ccccn3)ccc2Cl)c1 | inactive | inactive | inactive | inactive | – | – | – | – |
| COc1cc(C(=O)NNC(=O)C2CC2)cc(OC)c1OC | inactive | inactive | inactive | inactive | – | – | – | – |

| Compound | outcome [1] | outcome [2] | outcome [3] | outcome [4] | activation [1] | potentiation [2] | potentiation [3] | current potentiation [4] |
| --- | --- | --- | --- | --- | --- | --- | --- | --- |
| CCOC(=O)c1c(N2C(=O)Nc3ccccc3N2O)n[nH]c1-c1cccc(Cl)c1 | inactive | inactive | inactive | inactive | – | – | – | – |
| CC1(C)CC(=O)C2=C(C1)c1c(ccc3ccccc13)NC2c1cc([N+](=O)[O-])cc([N+](=O)[O-])c1O (centres undefined) | inactive | inactive | inactive | inactive | – | – | – | – |
| Cc1ccc(C(=O)Nc2nc(-c3ccccc3)c(-c3ccccc3)o2)cc1 | – | – | – | inactive | 201% (active) | 92.5% (active) | 248% (active) | – |
| COc1cccc(CNC(=O)C2CCN(S(=O)(=O)c3ccc(-n4cnnn4)cc3)CC2)c1 | inactive | inactive | inactive | inactive | – | – | – | – |
| CC1SCC(=NOCc2c(Cl)cccc2Cl)CS1 (centres undefined) | inactive | inactive | inactive | inactive | – | – | – | – |
| O=C(c1cccnc1)N1N=C2CCCCCC2C1(O)C(F)(F)F (centres undefined) | inactive | inactive | inactive | inactive | – | – | – | – |
| O=C(NC(=S)N1CCc2ccccc21)c1ccc(Br)o1 | – | – | – | inactive | 400% (active) | 124% (active) | 440% (active) | – |
| CCCCOC(=O)Nc1ccccc1C(N)=O | inactive | inactive | inactive | inactive | – | – | – | – |
| CC(C)(C)NC(=O)C(=O)NNC(=O)COc1ccc(Br)cc1 | – | – | – | inactive | 227% (active) | 53% (active) | 215% (active) | – |
| CCc1nnc(NC(=O)CSc2n[nH]c(-c3ccccc3O)n2)s1 | inactive | inactive | inactive | inactive | – | – | – | – |
| O=C(Nc1nnc(-c2ccc3c(c2)CCCC3)o1)c1ccccc1 | – | – | – | inactive | 266% (active) | 130% (active) | 400% (active) | – |
| Cc1cc(C)cc(C(=O)OCC(=O)NCC(F)(F)F)c1 | inactive | inactive | inactive | inactive | – | – | – | – |
| O=C(NC(=S)N1CCc2ccccc21)c1ccco1 | – | – | – | inactive | 198% (active) | 49.5% (active) | 226% (active) | – |
| Cc1cccc(CC2CC(=O)N(c3ccc(C)cc3Br)C2=O)c1 (centres undefined) | inactive | inactive | inactive | inactive | – | – | – | – |
| CCC1(c2ccccc2)NC(=S)N(c2ccc(C)cc2)N1 (centres undefined) | – | – | – | inactive | 392% (active) | 198% (active) | 522% (active) | – |
| Cc1ccc(-c2nc3ncccc3o2)cc1NC(=O)c1cccnc1 | inactive | inactive | inactive | inactive | – | – | – | – |
| CC(C)(C)C(=O)NC(=S)NNC(=O)c1ccc(Cl)cc1Cl | inactive | – | – | inactive | – | 52% (active) | 171% (active) | – |
| CCN(CC)C(=S)NC(=O)c1ccc(Cl)cc1Cl | – | – | – | inactive | 226% (active) | 50% (active) | 196% (active) | – |
| Cc1[nH][nH]c(=O)c1C(c1ccc(-c2ccc(F)cc2)o1)c1c(C)[nH][nH]c1=O | inactive | inactive | inactive | inactive | – | – | – | – |

| Compound | outcome [1] | outcome [2] | outcome [3] | outcome [4] | activation [1] | potentiation [2] | potentiation [3] | current potentiation [4] |
| --- | --- | --- | --- | --- | --- | --- | --- | --- |
| Cc1cccc(NC(=O)c2ccc(COc3ccccc3[N+](=O)[O-])o2)n1 | inactive | inactive | inactive | inactive | – | – | – | – |
| O=c1c(-c2ccccc2)[n+]([O-])c2ccccc2n1O | inactive | inactive | inactive | inactive | – | – | – | – |
| CCc1ccc(NC(=O)C(=O)NNC(=O)c2cccc(OC)c2)cc1 | – | – | – | inactive | 269% (active) | 124% (active) | 339% (active) | – |
| Cc1ccc(F)cc1S(=O)(=O)NCc1ccc(N2CCN(C)CC2)cc1 | inactive | inactive | inactive | inactive | – | – | – | – |
| O=C(NN=C1CCCC1)c1n[nH]c2c1CCC2 | – | – | – | inactive | 196% (active) | 35% (active) | 178% (active) | – |
| COCCNC(=O)CN(C)S(=O)(=O)c1ccc(Br)cc1 | inactive | inactive | inactive | inactive | – | – | – | – |
| CCOc1ncccc1C(=O)OCc1ccc(C#N)cc1 | – | – | – | inactive | 286% (active) | 114% (active) | 392% (active) | – |
| C=C(C)CNC(=S)Nc1nc2c(cc1C(=O)OCC)CCCC2 | – | inactive | inactive | inactive | 143% (active) | – | – | – |
| S=c1[nH]c(-c2ccccc2)cs1 | – | – | – | inactive | 380% (active) | 184% (active) | 464% (active) | – |
| Clc1ccc(-c2csc(N3CCc4ccccc4C3)n2)cc1 | inactive | inactive | inactive | inactive | – | – | – | – |
| Cc1cc(/C=N\NC(=O)CC(=O)NC2CCCCC2)c(C)n1-c1cccc(Cl)c1Cl | inactive | inactive | – | inactive | – | – | 153% (active) | – |
| Cc1ccc(C(=O)Nc2nc3ccccc3c(=O)s2)cc1 | – | – | – | inactive | 186% (active) | 35.5% (active) | 216% (active) | – |
| Cc1cccc(C)c1NC(=S)NC(=O)c1ccc(Br)o1 | – | – | – | inactive | 394% (active) | 122% (active) | 412% (active) | – |
| Cc1ccc(-n2cccc2/C=C2\C(=N)N3N=C(C(C)C)SC3=NC2=O)cc1 | inactive | – | inactive | – | – | 23.5% (active) | – | 36% (active) |
| Cc1nc(NC(=S)NC(=O)c2cccs2)ccc1Br | – | – | inactive | inactive | 148% (active) | 23.5% (active) | – | – |
| CCOC(=O)c1c(NC(=S)NCCc2ccccc2)sc2c1CC(C(C)C)OC2 (centres undefined) | inactive | – | – | inactive | – | 32% (active) | 146% (active) | – |
| Cc1c(CCC(=O)N2CCC[C@H]2C(=O)O)c(=O)oc2c(C)c3oc4c(c3cc12)CCCC4 | inactive | inactive | inactive | inactive | – | – | – | – |
| Cc1ccccc1C(=O)c1c[nH]c(C(=O)N2CCN(c3ccccc3F)CC2)c1 | inactive | inactive | inactive | inactive | – | – | – | – |
